pKd: −log10 of the molar value.
Experiments:
[1] = Growth inhibition of African green monkey Vero cells at 10 uM after 72 hrs by […] assay relative to control; format: cell-based; details: chlorocebus sabaeus, read-out: GI
How it was run: (§1)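 KB and Vero cells were grown in D-MEM with 10% FCS and antibiotics under 5% CO2, plated, then dosed 24 h later at 10^-5 M from DMSO (controls 1% DMSO). After 72 h, MTS was added for 3 h at 37 °C and A490 read. Inhibition = (1 − OD treated/OD control) × 100, in triplicate.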

[2] = test system: MCF7; assay: Growth inhibition of human MCF7 cells at 10 uM after 72 hrs by […] assay relative to control; format: functional; details: MCF7, 72 h, read-out: GI
How it was run: (§2)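 HT29, MCF7 and PC-3 cells were grown in RPMI, plated, and treated 24 h later with compound in DMSO at 10^-5 M (DMSO controls, 1% final). After 72 h exposure, MTS reagent was added for 3 h at 37 °C and absorbance read at 490 nm. Proliferation inhibition = [1 − OD treated/OD control] × 100, triplicate experiments.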

[3] = test system: PC-3; assay: Growth inhibition of human PC3 cells at 10 uM after 72 hrs by […] assay relative to control; format: functional; details: PC-3, 72 h, read-out: GI; how it was run: as §2
[4] = test system: HT-29; assay: Growth inhibition of human HT-29 cells at 10 uM after 72 hrs by […] assay relative to control; format: functional; details: HT-29, 72 h, read-out: GI; how it was run: as §2
[5] = test system: KB; assay: Growth inhibition of human KB cells at 10 uM after 72 hrs by […] relative to control; format: functional; details: read-out: GI; how it was run: as §1
[6] = molecular target: T1, Tyrosine-protein kinase receptor TYRO3 (Homo sapiens, UniProt Q06418); assay: Binding affinity to TYRO3 (unknown origin) after 1 hr
T1 sequence (Q06418 whole entry): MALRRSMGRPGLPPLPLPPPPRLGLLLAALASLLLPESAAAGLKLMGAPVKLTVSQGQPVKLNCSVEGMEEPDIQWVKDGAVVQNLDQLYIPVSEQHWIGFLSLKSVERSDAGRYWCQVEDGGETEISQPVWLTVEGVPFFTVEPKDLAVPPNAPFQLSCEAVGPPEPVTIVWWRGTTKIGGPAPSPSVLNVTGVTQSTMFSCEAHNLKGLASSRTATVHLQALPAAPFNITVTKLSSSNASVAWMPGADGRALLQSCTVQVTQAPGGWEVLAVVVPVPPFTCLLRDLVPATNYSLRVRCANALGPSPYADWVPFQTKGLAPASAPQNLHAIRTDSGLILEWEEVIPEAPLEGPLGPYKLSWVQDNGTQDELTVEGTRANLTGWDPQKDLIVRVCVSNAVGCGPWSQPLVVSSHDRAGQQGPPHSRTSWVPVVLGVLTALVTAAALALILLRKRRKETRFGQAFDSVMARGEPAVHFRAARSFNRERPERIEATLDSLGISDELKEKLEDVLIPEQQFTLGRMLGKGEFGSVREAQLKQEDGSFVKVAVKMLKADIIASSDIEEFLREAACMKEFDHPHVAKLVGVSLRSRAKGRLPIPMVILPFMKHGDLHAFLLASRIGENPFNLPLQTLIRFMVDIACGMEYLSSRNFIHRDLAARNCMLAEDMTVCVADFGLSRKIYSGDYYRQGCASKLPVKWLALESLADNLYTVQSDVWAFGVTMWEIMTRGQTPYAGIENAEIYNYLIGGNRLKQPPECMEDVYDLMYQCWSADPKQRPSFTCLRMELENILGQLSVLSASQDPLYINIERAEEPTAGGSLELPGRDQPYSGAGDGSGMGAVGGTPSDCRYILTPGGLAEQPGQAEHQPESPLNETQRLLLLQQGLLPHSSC

[7] = molecular target: Hepatocyte growth factor receptor (Homo sapiens, UniProt P08581); assay: Binding affinity to MET (unknown origin) after 1 hr
Sequence of Hepatocyte growth factor receptor (P08581 whole entry): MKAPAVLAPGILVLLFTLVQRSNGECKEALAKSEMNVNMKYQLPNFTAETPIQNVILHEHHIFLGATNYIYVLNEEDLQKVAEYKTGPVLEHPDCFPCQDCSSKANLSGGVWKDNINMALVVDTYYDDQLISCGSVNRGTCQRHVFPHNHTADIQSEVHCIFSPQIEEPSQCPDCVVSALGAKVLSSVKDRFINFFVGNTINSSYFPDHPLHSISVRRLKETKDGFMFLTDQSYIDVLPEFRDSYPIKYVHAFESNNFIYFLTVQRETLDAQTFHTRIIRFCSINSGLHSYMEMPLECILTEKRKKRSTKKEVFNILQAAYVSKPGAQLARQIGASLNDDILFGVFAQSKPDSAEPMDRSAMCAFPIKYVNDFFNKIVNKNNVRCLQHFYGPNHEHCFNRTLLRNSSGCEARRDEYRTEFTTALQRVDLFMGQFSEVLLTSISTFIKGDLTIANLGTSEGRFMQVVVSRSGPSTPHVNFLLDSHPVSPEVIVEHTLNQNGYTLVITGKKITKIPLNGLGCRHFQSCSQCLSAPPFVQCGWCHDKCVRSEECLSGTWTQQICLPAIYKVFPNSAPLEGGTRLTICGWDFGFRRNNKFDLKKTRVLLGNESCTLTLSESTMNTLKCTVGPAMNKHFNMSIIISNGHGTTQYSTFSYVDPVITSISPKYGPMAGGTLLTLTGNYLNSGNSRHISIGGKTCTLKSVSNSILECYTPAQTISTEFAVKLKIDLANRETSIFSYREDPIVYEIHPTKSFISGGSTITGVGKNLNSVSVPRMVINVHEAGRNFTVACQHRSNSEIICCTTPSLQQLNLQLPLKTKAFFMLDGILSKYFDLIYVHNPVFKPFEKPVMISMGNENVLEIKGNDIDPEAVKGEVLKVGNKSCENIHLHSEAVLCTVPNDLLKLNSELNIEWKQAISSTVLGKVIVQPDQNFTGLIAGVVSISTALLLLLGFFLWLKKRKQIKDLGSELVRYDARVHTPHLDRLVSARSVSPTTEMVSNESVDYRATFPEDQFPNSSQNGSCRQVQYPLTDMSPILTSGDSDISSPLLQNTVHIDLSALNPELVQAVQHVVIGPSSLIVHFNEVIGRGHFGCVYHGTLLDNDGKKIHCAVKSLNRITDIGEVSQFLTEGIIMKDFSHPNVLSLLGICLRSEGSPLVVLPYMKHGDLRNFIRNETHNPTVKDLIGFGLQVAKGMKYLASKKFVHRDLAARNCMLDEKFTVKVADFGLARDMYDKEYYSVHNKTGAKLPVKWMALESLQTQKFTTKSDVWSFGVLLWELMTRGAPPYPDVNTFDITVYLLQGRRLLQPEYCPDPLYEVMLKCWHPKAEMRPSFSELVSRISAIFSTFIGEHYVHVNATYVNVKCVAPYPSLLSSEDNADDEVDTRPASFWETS

[8] = molecular target: T2, Tyrosine-protein kinase ABL1 (Homo sapiens, UniProt P00519); assay: Binding affinity to phosphorylated ABL1 (unknown origin) after 1 hr
T2 sequence (P00519 whole entry): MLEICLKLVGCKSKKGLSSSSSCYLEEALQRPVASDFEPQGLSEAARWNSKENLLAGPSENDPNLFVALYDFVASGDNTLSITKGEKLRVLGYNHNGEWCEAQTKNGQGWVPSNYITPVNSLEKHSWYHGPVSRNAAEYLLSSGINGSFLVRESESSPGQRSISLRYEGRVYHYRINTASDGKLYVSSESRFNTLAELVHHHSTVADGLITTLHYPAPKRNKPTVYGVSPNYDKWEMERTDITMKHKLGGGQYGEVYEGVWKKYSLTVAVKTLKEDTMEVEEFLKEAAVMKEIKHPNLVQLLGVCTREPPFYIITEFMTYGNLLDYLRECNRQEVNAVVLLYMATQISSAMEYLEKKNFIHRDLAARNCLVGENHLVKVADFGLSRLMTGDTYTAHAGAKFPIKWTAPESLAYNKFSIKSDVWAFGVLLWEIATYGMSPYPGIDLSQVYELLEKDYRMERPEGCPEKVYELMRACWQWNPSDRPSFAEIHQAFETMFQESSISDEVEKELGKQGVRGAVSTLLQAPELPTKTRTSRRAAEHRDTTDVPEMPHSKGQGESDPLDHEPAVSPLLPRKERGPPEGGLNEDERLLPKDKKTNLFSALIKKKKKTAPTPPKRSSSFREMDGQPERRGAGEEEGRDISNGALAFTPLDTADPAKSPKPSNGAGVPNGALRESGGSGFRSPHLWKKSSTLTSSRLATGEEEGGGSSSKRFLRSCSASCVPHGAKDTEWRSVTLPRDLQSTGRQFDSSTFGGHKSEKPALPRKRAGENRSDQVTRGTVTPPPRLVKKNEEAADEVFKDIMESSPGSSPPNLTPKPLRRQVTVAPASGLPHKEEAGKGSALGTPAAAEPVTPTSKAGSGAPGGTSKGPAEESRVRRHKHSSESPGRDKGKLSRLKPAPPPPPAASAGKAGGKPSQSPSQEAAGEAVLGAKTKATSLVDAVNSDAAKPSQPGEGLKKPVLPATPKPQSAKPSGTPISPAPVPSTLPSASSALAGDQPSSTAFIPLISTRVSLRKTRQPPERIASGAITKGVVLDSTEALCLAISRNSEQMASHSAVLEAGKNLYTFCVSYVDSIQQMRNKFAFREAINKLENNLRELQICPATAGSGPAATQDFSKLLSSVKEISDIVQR

[9] = molecular target: T2, Tyrosine-protein kinase ABL1; assay: Binding affinity to non phosphorylated ABL1 (unknown origin) after 1 hr
[10] = molecular target: T3, Tyrosine-protein kinase receptor TYRO3 (Homo sapiens) (UniProt Q06418); assay: Inhibition of TYRO3 (unknown origin) at 200 nM relative to control
T3 sequence (whole entry): T1 sequence (Q06418 whole entry)

[11] = molecular target: T4, Tyrosine-protein kinase Mer (Homo sapiens) (UniProt Q12866); assay: Inhibition of MER (unknown origin) at 200 nM relative to control
T4 sequence (whole entry): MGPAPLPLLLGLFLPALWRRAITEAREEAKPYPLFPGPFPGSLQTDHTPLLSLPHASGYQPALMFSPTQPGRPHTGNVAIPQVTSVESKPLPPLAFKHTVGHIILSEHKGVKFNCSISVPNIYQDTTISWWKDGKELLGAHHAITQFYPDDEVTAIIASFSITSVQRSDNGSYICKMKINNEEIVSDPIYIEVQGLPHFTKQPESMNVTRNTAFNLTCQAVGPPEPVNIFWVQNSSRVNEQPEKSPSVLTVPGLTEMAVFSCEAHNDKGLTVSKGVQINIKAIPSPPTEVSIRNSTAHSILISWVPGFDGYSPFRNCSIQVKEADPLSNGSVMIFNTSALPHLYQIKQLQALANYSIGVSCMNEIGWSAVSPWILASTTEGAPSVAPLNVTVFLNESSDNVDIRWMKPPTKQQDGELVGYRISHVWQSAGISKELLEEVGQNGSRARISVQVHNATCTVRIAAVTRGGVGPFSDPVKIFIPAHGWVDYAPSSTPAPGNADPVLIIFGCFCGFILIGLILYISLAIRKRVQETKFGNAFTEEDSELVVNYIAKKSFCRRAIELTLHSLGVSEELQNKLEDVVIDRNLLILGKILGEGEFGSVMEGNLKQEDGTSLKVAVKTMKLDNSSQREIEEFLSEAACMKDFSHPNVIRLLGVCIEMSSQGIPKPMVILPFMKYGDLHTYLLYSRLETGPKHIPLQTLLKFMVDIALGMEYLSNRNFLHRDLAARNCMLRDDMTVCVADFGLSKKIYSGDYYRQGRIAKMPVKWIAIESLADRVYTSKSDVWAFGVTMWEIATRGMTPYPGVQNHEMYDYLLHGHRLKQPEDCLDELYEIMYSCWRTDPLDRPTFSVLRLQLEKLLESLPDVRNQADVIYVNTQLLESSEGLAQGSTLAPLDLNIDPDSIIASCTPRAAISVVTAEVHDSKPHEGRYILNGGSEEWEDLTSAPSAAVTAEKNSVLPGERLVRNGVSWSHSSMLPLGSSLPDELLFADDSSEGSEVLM

[12] = molecular target: T5, Tyrosine-protein kinase receptor UFO (Homo sapiens, UniProt P30530); assay: Binding affinity to AXL (unknown origin) after 1 hr
T5 sequence (P30530 whole entry): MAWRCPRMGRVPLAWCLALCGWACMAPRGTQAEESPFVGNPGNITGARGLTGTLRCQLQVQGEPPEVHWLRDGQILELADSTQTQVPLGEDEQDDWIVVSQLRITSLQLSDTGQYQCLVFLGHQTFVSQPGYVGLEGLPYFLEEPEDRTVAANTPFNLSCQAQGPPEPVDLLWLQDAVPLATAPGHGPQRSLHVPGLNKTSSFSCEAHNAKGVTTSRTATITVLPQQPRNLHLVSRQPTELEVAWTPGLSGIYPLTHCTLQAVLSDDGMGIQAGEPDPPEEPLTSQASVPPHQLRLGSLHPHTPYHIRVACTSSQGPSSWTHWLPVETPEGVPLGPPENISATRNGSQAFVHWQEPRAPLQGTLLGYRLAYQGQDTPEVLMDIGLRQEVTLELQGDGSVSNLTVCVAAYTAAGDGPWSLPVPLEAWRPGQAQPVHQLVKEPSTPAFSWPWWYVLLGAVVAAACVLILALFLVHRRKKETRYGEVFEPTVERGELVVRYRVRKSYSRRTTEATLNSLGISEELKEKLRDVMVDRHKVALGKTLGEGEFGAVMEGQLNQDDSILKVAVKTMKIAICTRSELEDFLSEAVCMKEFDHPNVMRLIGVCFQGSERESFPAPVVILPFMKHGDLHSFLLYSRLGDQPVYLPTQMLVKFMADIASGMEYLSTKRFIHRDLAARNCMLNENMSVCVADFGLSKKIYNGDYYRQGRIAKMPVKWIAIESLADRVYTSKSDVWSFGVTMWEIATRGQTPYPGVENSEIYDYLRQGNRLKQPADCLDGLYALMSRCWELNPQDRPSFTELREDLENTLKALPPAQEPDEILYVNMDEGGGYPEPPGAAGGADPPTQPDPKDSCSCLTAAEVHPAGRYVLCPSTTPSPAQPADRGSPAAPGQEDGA

[13] = molecular target: T6, Tyrosine-protein kinase Mer (Homo sapiens, UniProt Q12866); assay: Binding affinity to MER (unknown origin) after 1 hr
T6 sequence (Q12866 whole entry): T4 sequence (whole entry)

pKd [6]	pKd [7]	pKd [8]	pKd [9]	inhibition [10] [%]	inhibition [11] [%]	pKd [12]	pKd [13]	SMILES	inhibition at 72 h, 10 µM [1] [%]	inhibition of growth at 10 µM [2] [%]	inhibition of growth at 10 µM [3] [%]	inhibition of growth at 10 µM [4] [%]	inhibition of growth at 10 µM [5] [%]
6.05	6.36	5.48	6.49	–	–	–	–	O=C(Nc1ccc(Oc2ncnc3[nH]cnc23)c(F)c1)c1cccn(-c2cccc(F)c2)c1=O	< 10	< 10	< 10	< 10	< 10
–	–	–	–	> 50	> 90	–	–	CC(C)[S+]([O-])c1ccccc1Nc1nc(Nc2ccc(CN3CCN(C)CC3)cc2)ncc1Cl (centres undefined)	–	–	–	–	–
5.54	6.82	–	–	–	–	–	–	O=C(Nc1ccc(Oc2ncnc3nc[nH]c23)c(F)c1)c1cccn(-c2ccc(C(F)(F)F)cc2)c1=O	< 10	< 10	< 10	< 10	< 10

Continued, compound first:

SMILES	pKd [6]	pKd [7]	pKd [8]	pKd [9]	inhibition [10] [%]	inhibition [11] [%]	pKd [12]	pKd [13]	inhibition at 72 h, 10 µM [1] [%]	inhibition of growth at 10 µM [2] [%]	inhibition of growth at 10 µM [3] [%]	inhibition of growth at 10 µM [4] [%]	inhibition of growth at 10 µM [5] [%]
O=C(Nc1cccc(-c2ncnc3[nH]cnc23)c1)c1cccn(-c2cccc(C(F)(F)F)c2)c1=O	–	–	–	–	–	–	–	–	< 10	< 10	< 10	< 10	< 10
COc1ncccc1C(=O)Nc1cccc(-c2nc3c(Nc4ccc(F)cc4)ncnc3[nH]2)c1	–	–	–	–	–	–	–	–	< 10	< 10	< 10	< 10	< 10
O=C(Nc1ccc(Oc2ncnc3nc[nH]c23)c(F)c1)c1cccn(-c2ccc(F)cc2)c1=O	6.70	7.19	4.40	5.18	–	–	7.41	7.38	< 10	< 10	< 10	< 10	< 10
Cc1cc(C(=O)Nc2ccc(Nc3ncnc4[nH]cnc34)c(F)c2)ccc1Br	–	–	–	–	–	–	–	–	< 10	< 10	< 10	< 10	< 10
COc1ncccc1C(=O)Nc1cccc(-c2nc3c(Nc4cccc(C(F)(F)F)c4)ncnc3[nH]2)c1	–	–	–	–	–	–	–	–	< 10	< 10	< 10	< 10	< 10

Reference: ChEMBL document CHEMBL2346606, “Inhibitors of the TAM subfamily of tyrosine kinases: synthesis and biological evaluation” (Eur J Med Chem, 2013)
